In the library only some 0.61% were active in any assay of this set; here they are far more common.
Xi reactivation: activators of inactive X chromosome reactivation, primary screen, imaging, XiGFP fibroblasts, GFP high-content imaging, set 2; activation, % at 7.58 µM; XiGFP mouse fibroblasts, % GFP-positive cells imaging, 3 d; cells co-treated with 5-aza-dC sensitizer; scaled so ellipticine positive control = 100%; AID 743238, 2013; actives 0.055% (n = 360,000);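 active = mean normalized replicate activation at least 10% and every replicate at or above 10%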;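 note: 0% = median of on-plate neutral control wells and 100% = ellipticine 6 µM median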
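System: 68-5-11 XiGFP fibroblast line; Timing: 3 days compound exposure; Compound dosing: one concentration, pinned; Benchmarks: positive control ellipticine, 6 µM final; Buffer or medium: DMEM containing 5-aza-dC.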
E-sel inducer: E-selectin induction in HUVECs, primary screen, imaging, HUVEC, immunofluorescence imaging, single point; P16581; actives 0.37% (n = 260,000); normalized: neutral wells 0, TNF-alpha wells 100; AID 686992, 2013; activation, % at 7.58 µM;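 active = mean E-selectin-positive cell signal at least 10% of the positive control, reached in at least 60% of replicates, without over 20% cell loss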
Target sequence (P16581 whole entry, looked up): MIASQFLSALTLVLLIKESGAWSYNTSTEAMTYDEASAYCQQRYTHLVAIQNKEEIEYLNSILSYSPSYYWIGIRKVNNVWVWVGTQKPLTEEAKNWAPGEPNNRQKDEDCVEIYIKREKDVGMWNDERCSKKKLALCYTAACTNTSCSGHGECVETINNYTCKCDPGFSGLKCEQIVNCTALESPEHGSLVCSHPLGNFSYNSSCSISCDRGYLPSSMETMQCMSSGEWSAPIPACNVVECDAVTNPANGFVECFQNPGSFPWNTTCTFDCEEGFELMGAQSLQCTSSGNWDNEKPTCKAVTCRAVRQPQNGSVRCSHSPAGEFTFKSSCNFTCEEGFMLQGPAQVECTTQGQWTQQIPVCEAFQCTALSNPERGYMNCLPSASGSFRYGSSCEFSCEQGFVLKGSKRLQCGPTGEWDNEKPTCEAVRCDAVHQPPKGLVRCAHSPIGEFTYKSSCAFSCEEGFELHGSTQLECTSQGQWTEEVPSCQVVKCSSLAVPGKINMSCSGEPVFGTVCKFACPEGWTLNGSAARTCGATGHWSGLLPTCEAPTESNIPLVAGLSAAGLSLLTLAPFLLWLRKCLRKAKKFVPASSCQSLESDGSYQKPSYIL
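Material: HUVEC primary endothelial cells; Amount: 3,000 cells per well; Dosing: single concentration; Medium: EGM-2 growth medium on 0.1% gelatin-coated wells; Read-out basis: percent E-selectin-positive cells; Signal: immunofluorescence imaging; Control set: TNF-alpha, DMSO.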
CFTR F508del cor: F508del CFTR correction, initial screen, CFBE line, single point | CFBE cells, YFP halide quenching; stimulated with forskolin plus potentiator P3; % fluorescence drop versus neutral controls | activity (quench increase), % at 7.58 µM | actives 0.36% (n = 350,000);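 active = mean added fluorescence quench of at least 8% versus neutral control, with both replicates also reaching 8%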;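 note: cells transiently co-express mutant CFTR-F508del with the halide-sensitive YFP; corrector assay measuring rescue of mutant channel to the surface after 24 h compound exposure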
* hit, by the source's call.

Results for CCOC(=O)Cn1c(=NC(=O)c2cc(-c3cccs3)nc3ccccc23)sc2cc(S(N)(=O)=O)ccc21 ?
Xi reactivation: 1.6

How did C[C@@H]1CCCCO[C@H](CN(C)CC2CC2)[C@@H](C)CN([C@H](C)CO)C(=O)c2cc(NS(=O)(=O)c3ccc(Cl)cc3)ccc2O1 do in these assays?
Xi reactivation: 0.1; E-sel inducer: 0.0; CFTR F508del cor: 1.5

What do the screens show for `COCCCn1c(=O)/c(=C\c2ccc(OC(F)F)c(OC)c2)s/c1=C(/C#N)C(N)=O`?
Xi reactivation: 0.0; E-sel inducer: -1.7; CFTR F508del cor: 0.5

Results for O=c1cc(-c2ccc(O)c(-c3c(O)cc(O)c4c(=O)cc(-c5ccc(O)cc5)oc34)c2)oc2cc(O)cc(O)c12 ?
Xi reactivation: 0.1; E-sel inducer: 0.0; CFTR F508del cor: 3.3

Results for C[C@@H]1CN([C@@H](C)CO)C(=O)c2cccc(NC(=O)c3cnccn3)c2O[C@@H]1CN(C)Cc1ccc(Oc2ccccc2)cc1 ?
Xi reactivation: -0.3; E-sel inducer: 0.1; CFTR F508del cor: 1.7

How did Cn1c(=O)c([N+](=O)[O-])c(NCCCn2ccnc2)c2ccccc21 do in these assays?
Xi reactivation: 0.1; E-sel inducer: 73.7*; CFTR F508del cor: 1.1

Results for COC(=O)c1cc2c(=O)c3ccccc3oc2nc1/C=C/N(C)C ?
Xi reactivation: 1.3; E-sel inducer: 0.1; CFTR F508del cor: 28.1*

How did Cc1c(C(=O)NN)nn(-c2ccc(F)cc2)c(=O)c1C#N do in these assays?
Xi reactivation: 0.1; E-sel inducer: 1.0; CFTR F508del cor: -4.1

Results for CC1Cc2ccccc2N1S(=O)(=O)c1cccc(C(=O)N2CCN(c3ncccn3)CC2)c1 (centres undefined) ?
Xi reactivation: 0.0; CFTR F508del cor: 8.5*

Results for CCCC#Cc1ccc2c(c1)O[C@H](CN(C)C(=O)c1ccncc1)[C@H](C)CN([C@@H](C)CO)S2(=O)=O ?
Xi reactivation: -0.2; E-sel inducer: 0.3; CFTR F508del cor: 3.2

What do the screens show for `O=C(COC(=O)C1CCC1)Nc1cc(S(=O)(=O)N2CCOCC2)ccc1Cl`?
Xi reactivation: -0.1; E-sel inducer: 0.0; CFTR F508del cor: 12.6*

How did CCOC(=O)c1c(NC(=O)C(=O)N/N=C/c2ccccc2O)sc2c1CCCCC2 do in these assays?
Xi reactivation: 0.0; CFTR F508del cor: 16.4*

How did COCC(=O)N1CC(=O)N2[C@H](CO)[C@@H](c3ccc(C#Cc4cccnc4)cc3)[C@@H]2C1 do in these assays?
Xi reactivation: 0.1; E-sel inducer: 0.8; CFTR F508del cor: 1.3

What do the screens show for `CCN1CCc2c(sc(NC(=O)c3ccc4ccccc4c3)c2C(N)=O)C1`?
Xi reactivation: 38.1*; E-sel inducer: 0.1; CFTR F508del cor: 2.0

How did CC(=O)[C@@]1(O)Cc2c(O)c3c(c(O)c2[C@H](O[C@H]2C[C@H](N)[C@H](O)[C@H](C)O2)C1)C(=O)c1ccccc1C3=O do in these assays?
Xi reactivation: 109.5*; E-sel inducer: 3.2; CFTR F508del cor: 22.4*

Results for Cc1c(C(=O)NC(=S)NCC(C)C)oc2ccccc12 ?
Xi reactivation: 0.0; E-sel inducer: 0.0

How did COc1ccc(C(=O)Nc2cccc(OC)c2)cc1 do in these assays?
CFTR F508del cor: -0.3

How did CC(=O)Nc1sc2c(c1-c1nc3ccccc3s1)CN(C(C)C)CC2 do in these assays?
Xi reactivation: 0.0; E-sel inducer: 0.7; CFTR F508del cor: 23.5*

Results for COc1ccc(-c2ccc([C@H]3[C@@H](C#N)N(C(=O)c4cccc(F)c4)[C@@H]3CO)cc2)cc1 ?
Xi reactivation: -0.1; E-sel inducer: -0.5; CFTR F508del cor: 1.4

How did CO[C@H]1CN(C)C(=O)c2cc(NC(=O)NC(C)C)ccc2OC[C@H](C)N(Cc2ccccn2)C[C@H]1C do in these assays?
Xi reactivation: 0.0; E-sel inducer: -0.4; CFTR F508del cor: 0.2

How did C[C@@H]1CCCCO[C@H](CN(C)C(=O)Nc2ccc(C(F)(F)F)cc2)[C@H](C)CN([C@H](C)CO)C(=O)c2cc(NC(=O)Nc3ccc(F)cc3)ccc2O1 do in these assays?
Xi reactivation: -0.1; E-sel inducer: 0.3; CFTR F508del cor: 5.5

How did CCC(=O)N[C@H]1C=C[C@H](CC(=O)NCc2cc(F)cc(F)c2)O[C@H]1CO do in these assays?
Xi reactivation: 0.1; E-sel inducer: 0.0; CFTR F508del cor: -0.5

How did COc1ccc(OCCN2CCN(S(=O)(=O)c3ccccc3C(F)(F)F)CC2)cc1 do in these assays?
Xi reactivation: 0.4; E-sel inducer: 139.2*; CFTR F508del cor: -2.9

What do the screens show for `O=C1c2ccccc2C(=O)N1CCCN1C(=O)c2ccccc2C1=O`?
Xi reactivation: 0.2; E-sel inducer: -0.7; CFTR F508del cor: 2.4

How did COc1ccc(CNC(=O)c2c(C)oc3c2C(=O)c2ccccc2C3=O)cc1 do in these assays?
Xi reactivation: 0.8; E-sel inducer: 0.2; CFTR F508del cor: 11.8*

How did Cc1cccc(NC(=O)CSc2ncnc3c2oc2ccccc23)c1 do in these assays?
Xi reactivation: 0.1; E-sel inducer: -0.2; CFTR F508del cor: -0.3

How did CC(=O)Nc1ccc(NC(=O)COc2cccc3c2OC(C)(C)C3)cc1 do in these assays?
Xi reactivation: 0.3; E-sel inducer: 3.7; CFTR F508del cor: 11.2*

What do the screens show for `COc1ccc(NC(=O)NC2(C(=O)N3CCN4CCCC4C3)CCCCC2)cc1` (centres undefined)?
Xi reactivation: 0.4; E-sel inducer: -0.1; CFTR F508del cor: -0.3

How did O=C(COC(=O)c1c(F)cccc1F)NCc1ccc2c(c1)OCO2 do in these assays?
Xi reactivation: 0.1; E-sel inducer: 0.3; CFTR F508del cor: 0.3

What do the screens show for `O=S(=O)(CCN1CCOCC1)c1ccc(Cl)cc1`?
Xi reactivation: 0.0; E-sel inducer: -0.1; CFTR F508del cor: -1.0

How did Cn1c(C(=O)c2ccccc2)nc2ccccc21 do in these assays?
Xi reactivation: 0.0; CFTR F508del cor: -1.6

How did C[C@@H]1CN([C@H](C)CO)C(=O)c2cc(NC(=O)Cn3cnnn3)ccc2O[C@H]1CN(C)CC1CCCCC1 do in these assays?
Xi reactivation: 0.1; E-sel inducer: 0.0; CFTR F508del cor: -1.8

Results for COCC(=O)N(C)C[C@H]1Oc2ncc(C#CC(C)(C)O)cc2C(=O)N([C@H](C)CO)C[C@@H]1C ?
Xi reactivation: 0.2; E-sel inducer: 1.5; CFTR F508del cor: -1.8

What do the screens show for `O=C(NC(O)C(=O)c1ccccc1)c1ccc(F)cc1` (centres undefined)?
Xi reactivation: 0.2; E-sel inducer: 40.6*; CFTR F508del cor: 5.2

How did C[C@@H]1CN([C@@H](C)CO)C(=O)c2c(c3ccccc3n2C)-c2ccccc2CO[C@H]1CN(C)C(=O)c1ccccc1 do in these assays?
Xi reactivation: 0.2; E-sel inducer: -0.2; CFTR F508del cor: 0.8

Source: PubChem BioAssay
